Test results published in ChEMBL document CHEMBL6078712, “Triterpenoid phthalimides as selective anti-cancer agents targeting mitochondrial apoptosis” (Eur J Med Chem, 2025).
Calls of active or inactive are those of the source. No cut-off for these calls is given here.

Experiments:
CCRF-CEM [1] = assay: Cytotoxicity against human CCRF-CEM cells assessed as inhibition of cell growth incubated for 72 hrs by MTS assay; assay type: functional, cell-based
Method in brief: (§1)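 MTS assay on eight human cancer lines and two non-tumour fibroblast lines. IC50 is the concentration that inhibits cell growth by 50 %. SD typically up to 15 % of the mean.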

CEM-DNR = assay: Cytotoxicity against human CEM-DNR cells assessed as inhibition of cell growth incubated for 72 hrs by MTS assay; assay type: functional, cell-based; method in brief: as §1
HCT-116 = assay: Cytotoxicity against human HCT-116 cells assessed as inhibition of cell growth incubated for 72 hrs by MTS assay; assay type: functional, cell-based; conditions: HCT-116, 72 h; method in brief: as §1
HCT 116 TP53(-/-) = assay: Cytotoxicity against human HCT116-p53-null cells assessed as inhibition of cell growth incubated for 72 hrs by MTS assay; assay type: functional, cell-based; method in brief: as §1
K562 = assay: Cytotoxicity against human K562 cells assessed as inhibition of cell growth incubated for 72 hrs by MTS assay; assay type: functional, cell-based; conditions: K562, 72 h; method in brief: as §1
[2] = Cytotoxicity against human K562-Tax cells assessed as inhibition of cell growth incubated for 72 hrs by MTS assay; assay type: functional, cell-based; method in brief: as §1
A549 = assay: Cytotoxicity against human A549 cells assessed as inhibition of cell growth incubated for 72 hrs by MTS assay; assay type: functional, cell-based; conditions: A549, 72 h; method in brief: as §1
U2OS = assay: Cytotoxicity against human U2OS cells assessed as inhibition of cell growth incubated for 72 hrs by MTS assay; assay type: functional, cell-based; method in brief: as §1
[3] = Cytotoxicity against human BJ cells assessed as inhibition of cell growth incubated for 72 hrs by MTS assay; assay type: toxicity, cell-based; method in brief: as §1
[4] = Cytotoxicity against human MRC5 cells assessed as inhibition of cell growth incubated for 72 hrs by MTS assay; assay type: toxicity, cell-based; method in brief: as §1
[5] = Stability in human plasma assessed as compound remaining at 2 uM incubated for 15 mins by RF-MS analysis; assay type: ADME, cell-free; conditions: read-out: Stability
Method in brief: (§2)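 Human plasma stability, plasma protein binding and liver microsome stability, each run in triplicate. Error deviations below 10 %.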

[6] = Stability in human plasma assessed as compound remaining at 2 uM incubated for 120 mins by RF-MS analysis; assay type: ADME, cell-free; conditions: read-out: Stability; method in brief: as §2
[7] = Plasma protein binding in human assessed as fraction bound at 10 uM incubated for 4 hrs by rapid equilibrium dialysis based RF-MS analysis; assay type: ADME, cell-free; conditions: read-out: PPB (converted); method in brief: as §2
[8] = Metabolic stability in human liver microsomes assessed as parent compound remaining at 2 uM incubated for 15 mins in presence of NADPH by RF-MS analysis; assay type: ADME, Microsome; conditions: read-out: Stability; method in brief: as §2
[9] = Metabolic stability in human liver microsomes assessed as parent compound remaining at 2 uM incubated for 30 mins in presence of NADPH by RF-MS analysis; assay type: ADME, Microsome; conditions: read-out: Stability; method in brief: as §2
[10] = Metabolic stability in human liver microsomes assessed as parent compound remaining at 2 uM incubated for 60 mins in presence of NADPH by RF-MS analysis; assay type: ADME, Microsome; conditions: read-out: Stability; method in brief: as §2
CCRF-CEM [11] = assay: Induction of apoptosis in human CCRF-CEM cells assessed as viable cells at 1 times IC50 incubated for 24 hrs by Annexin V-FITC and PI staining based flow cytometric analysis (reference value: 97.4 %); assay type: functional
Method in brief: (§3)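 Washed in Ca2+-containing binding buffer, then stained 15 min at room temperature in the dark with Annexin V-FITC and propidium iodide (PI at half the kit-recommended level). Read at once by flow cytometry with a 488 nm laser, ≥10,000 cells. Debris excluded; quadrants viable, early apoptotic, late apoptotic/necrotic, necrotic. Three independent experiments.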

CCRF-CEM [12] = assay: Induction of apoptosis in human CCRF-CEM cells assessed as early apoptotic cells at 1 times IC50 incubated for 24 hrs by Annexin V-FITC and PI staining based flow cytometric analysis (reference value: 2.1 %); assay type: functional; method in brief: as §3
CCRF-CEM [13] = assay: Induction of apoptosis in human CCRF-CEM cells assessed as necrotic cells at 1 times IC50 incubated for 24 hrs by Annexin V-FITC and PI staining based flow cytometric analysis (reference value: 0.4 %); assay type: functional; method in brief: as §3
CCRF-CEM [14] = assay: Induction of apoptosis in human CCRF-CEM cells assessed as viable cells at 5 times IC50 incubated for 24 hrs by Annexin V-FITC and PI staining based flow cytometric analysis (reference value: 97.4 %); assay type: functional; method in brief: as §3
CCRF-CEM [15] = assay: Induction of apoptosis in human CCRF-CEM cells assessed as necrotic cells at 5 times IC50 incubated for 24 hrs by Annexin V-FITC and PI staining based flow cytometric analysis (reference value: 0.4 %); assay type: functional; method in brief: as §3
Mitochondrial membrane [16] = assay: Induction of mitochondrial membrane potential depolarization in human CCRF-CEM cells assessed as fold increase in fluorescence intensity at 5 times IC50 incubated for 24 hrs by JC-1 staining based flow cytometry; assay type: cell membranes
Mitochondrial membrane [17] = assay: Induction of mitochondrial membrane potential depolarization in human CCRF-CEM cells assessed as fold increase in fluorescence intensity incubated for 24 hrs by JC-1 staining based flow cytometry; assay type: cell membranes
CCRF-CEM [18] = assay: Induction of cell cycle arrest in human CCRF-CEM cells assessed as increase in accumulation of G0/G1 phase at 1 times IC50 incubated for 24 hrs by RNase/PI staining based flow cytometry; assay type: functional
Method in brief: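 Propidium iodide staining and flow cytometry with a 488 nm laser, ≥10,000 intact cells. Phase proportions compared with untreated cells; SEM of three independent experiments.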

CCRF-CEM [19] = assay: Inhibition of DNA synthesis in human CCRF-CEM cells at 1 times IC50 incubated for 24 hrs by BrdU incorporation based flow cytometry; assay type: functional
Method in brief: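 Fixed in ice-cold 70 % ethanol, DNA denatured in 2 M HCl for 30 min, neutralised with borax. Stained with anti-BrdU plus FITC secondary, then PI/RNase A for 1 h. Flow cytometry; % BrdU-positive cells.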

CCRF-CEM [20] = assay: Inhibition of RNA synthesis in human CCRF-CEM cells at 1 times IC50 incubated for 24 hrs by BrU incorporation based flow cytometry; assay type: functional
Method in brief: (§4)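 Fixed in 1 % paraformaldehyde/0.05 % NP-40 (15 min at room temperature, then 4 °C overnight). Stained with cross-reacting anti-BrdU plus FITC secondary (45 min each), then PI/RNase A. Flow cytometry; % BrU-positive cells.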

CCRF-CEM [21] = assay: Inhibition of RNA synthesis in human CCRF-CEM cells at 5 times IC50 incubated for 24 hrs by BrU incorporation based flow cytometry; assay type: functional; method in brief: as §4
CCRF-CEM [22] = assay: Induction of cell cycle arrest in human CCRF-CEM cells assessed as downregulation of total AKT expression at 5 times IC50 incubated for 24 hrs by Western blotting analysis; assay type: functional, cell-based
Method in brief: (§5)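 30 µg protein per lane on SDS-PAGE, transferred to nitrocellulose, blocked in 5 % BSA/TBS-Tween. Primary antibodies overnight at 4 °C (Akt, P-Akt Ser473, STAT-3, caspase-3, PARP, cyclin D, cyclin A, Bcl-xL, Bak, Bid, Bim), then HRP secondary and ECL detection. GAPDH as loading control.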

CCRF-CEM [23] = assay: Induction of cell cycle arrest in human CCRF-CEM cells assessed as downregulation of Cyclin D expression at 5 times IC50 incubated for 24 hrs by Western blotting analysis; assay type: functional, cell-based; method in brief: as §5
CCRF-CEM [24] = assay: Induction of apoptosis in human CCRF-CEM cells assessed as downregulation of caspase-3 expression at 5 times IC50 incubated for 24 hrs by Western blotting analysis; assay type: functional, cell-based; method in brief: as §5
CCRF-CEM [25] = assay: Induction of apoptosis in human CCRF-CEM cells assessed as upregulation of BIM expression at 1 to 5 times IC50 incubated for 24 hrs by Western blotting analysis; assay type: functional, cell-based; method in brief: as §5

remaining at 0.25 h, 2 µM [5]: 97%
remaining at 2 h, 2 µM [6]: 86%
fraction unbound at 4 h, 10 µM [7]: 0.121
remaining at 0.25 h, 2 µM [8]: 99%
remaining at 0.5 h, 2 µM [9]: 99%
remaining at 1 h, 2 µM [10]: 81%
fold change (FC) (Mitochondrial membrane [16]): > 20
Activity (Mitochondrial membrane [17]): Dose-dependent-effect
SMILES: CC(=O)O[C@H]1CC[C@]2(C)[C@H]3CC[C@@H]4[C@H]5[C@H](c6cc7c(c(-c8ccccc8)c6)C(=O)N(c6cc[nH]n6)C7=O)CC[C@]5(C(=O)O)CC[C@@]4(C)[C@]3(C)CC[C@H]2C1(C)C
IC50 (CCRF-CEM [1]): 5.13 µM
IC50 (CEM-DNR): 11.5 µM
IC50 (HCT-116): 9.54 µM
IC50 (HCT 116 TP53(-/-)): 13.7 µM
IC50 (K562): 14.5 µM
IC50 [2]: 13.3 µM
IC50 (A549): 18.9 µM
IC50 (U2OS): 13.8 µM
IC50 at 72 h [3]: 31.8 µM
IC50 at 72 h [4]: 22.6 µM
Activity (CCRF-CEM [11]): 92.8%
Activity (CCRF-CEM [12]): 4.8%
Activity (CCRF-CEM [13]): 0%
Activity (CCRF-CEM [14]): 86.5%
Activity (CCRF-CEM [15]): 0.1%
Activity (CCRF-CEM [18]): Active; Slight Increased Activity Observed
inhibition (INH) (CCRF-CEM [19]): 23.6%
inhibition (INH) (CCRF-CEM [20]): 23.8%
inhibition (INH) (CCRF-CEM [21]): 47.4%
Activity (CCRF-CEM [22]): Active; Slight Activity Observed
Activity (CCRF-CEM [23]): Active
Activity (CCRF-CEM [24]): Active
Activity (CCRF-CEM [25]): Active
